High-throughput results from PubChem BioAssay.
Compounds with a hit are over-represented: about 11% of the library has one in this group of screens.
mHtt clearance – mutant huntingtin protein clearance; HeLa Exon1htt(103Q)mCFP, aggregate imaging; zero = plate's median compound well; hit rate 0.42% among 47,000; inhibition, % at 1.5 µM;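 active = inhibition of aggregate fluorescence above about 70%, also judged a hit by eye on the cell image, limit read from the data, passing the limit was not always enough; inconclusive = no rule stated for this call; inactive = not judged a hit on image review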;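 also: cells exposed to compound for three days before fixation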
M1 ag – M1 muscarinic receptor agonism. CHO-M1 cells, Fluo-4 calcium fluorescence, agonist mode; hits give high values. B-score at 10 µM. hit rate 3% among 64,000. AID 626;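 active = fluorescence rise, raw or as B-score row- and column-corrected plate score, outside the 99.7% band of its plate's samples, either direction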
RORa activator – activators of human nuclear receptor RORA; activation, % at 10 µM; hit rate 1.5% among 65,000; CHO-K1 Gal4-RORA LBD luciferase reporter, luminescence; percent increase over mock-subtracted basal signal; AID 560; P35398;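 active = activation above the mean of all tested compounds plus 3 SD, cut at about 49% in these data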;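 also: 0% = DMSO-treated RORA cells and 100% = added signal equal to DMSO minus mock-transfected cells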
Target sequence (P35398 whole entry, looked up, the tested form may be a part): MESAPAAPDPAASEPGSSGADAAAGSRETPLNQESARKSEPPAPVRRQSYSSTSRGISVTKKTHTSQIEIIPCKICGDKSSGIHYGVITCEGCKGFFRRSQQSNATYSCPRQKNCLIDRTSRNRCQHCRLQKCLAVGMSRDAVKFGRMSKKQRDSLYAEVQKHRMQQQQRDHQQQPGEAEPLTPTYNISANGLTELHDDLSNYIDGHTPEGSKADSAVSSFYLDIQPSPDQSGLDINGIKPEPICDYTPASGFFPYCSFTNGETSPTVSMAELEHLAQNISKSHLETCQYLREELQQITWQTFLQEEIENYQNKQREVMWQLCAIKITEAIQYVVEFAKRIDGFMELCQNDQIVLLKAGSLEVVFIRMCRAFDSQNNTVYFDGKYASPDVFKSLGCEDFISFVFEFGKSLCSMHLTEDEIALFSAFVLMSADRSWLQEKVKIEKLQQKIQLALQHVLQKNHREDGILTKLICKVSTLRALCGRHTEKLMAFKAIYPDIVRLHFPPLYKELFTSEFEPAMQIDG
SF-1 act – activators of human nuclear receptor SF-1. Q13285. CHO-K1 Gal4-SF-1 LBD luciferase reporter; % increase over DMSO SF-1-specific signal. activation, % at 10 µM. hit rate 1.9% among 65,000;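 active = activation above the mean activation of all tested compounds plus 3 SD, cut at about 50% in these data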
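Assay system: CHO-K1 cells co-transfected with Gal4 DBD–human SF-1 LBD, 5xGal4 luciferase reporter / Input: 4,000 cells per well / Incubation: 20 h compound exposure at 37 °C after 1 h cell settling / Detection: SteadyLite luciferase luminescence / Control set: DMSO negative control and −SF1 background wells / Replication: one test per compound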
M1 antag – antagonists of rat M1 muscarinic receptor; AID 628; hit rate 3.4% among 64,000; B-score at 10 µM; CHO-M1 cells, Fluo-4 calcium, ACh EC80 antagonist mode; hits give low values; P08482;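 active = calcium fluorescence response, raw or row-and-column corrected B-score, differing from the plate sample mean either way at a set confidence level, mostly lower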
D1 allo mod – allosteric modulators of human D1 dopamine receptor | P21728 | hit rate 5.9% among 58,000 | HEK293 D1, CRE-luciferase, dopamine EC30 potentiation; actives deviate in either direction | B-score at 10 µM;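 active = luminescence count or its row- and column-corrected plate score outside the 99.7% band of the plate's sample wells, on either side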
M1 agonist conf – confirmation of rat M1 muscarinic receptor agonists. shares compounds with M1 ag. CHO-M1 cells, Fluo-4 calcium fluorescence, agonist mode; actives lie on both sides. fluorescence change (max-min) at 10 µM. hit rate 19% among 1,700;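 active = fluorescence change differs from the solvent-only DMSO control mean at a set confidence level in both duplicate runs; inconclusive = differs from solvent-only control mean in just one of two runs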;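 also: an EC20 dose of acetylcholine follows compound addition during the same imaging run; raw fluorescence intensity difference in instrument units with no normalization to controls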
M4 agonist ctr – rat M4 muscarinic agonism, M1 counter-screen; CHO M4/Gqi5 cells, Fluo-4 calcium fluorescence, agonist mode; actives lie on both sides; hit rate 9% among 1,700; fluorescence change (max-min) at 10 µM; shares compounds with M1 ag;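 active = fluorescence change differing from the plate's solvent-only control wells at 99.7% confidence in both duplicates, whether higher or lower; inconclusive = differs from solvent controls in only one of two duplicates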
D1 PAM confirm – confirmation of human D1 dopamine receptor allosteric modulators; shares compounds with D1 allo mod; HEK293 D1 CRE-luciferase, dopamine EC30 potentiation; hits give high values; luminescence at 10 µM; hit rate 88% among 2,200;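 active = luminescence in either of two replicates above the same-plate mean plus 3 SD of the low-dose dopamine control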
D1 ag no DA – secondary test of D1 modulators: activity without dopamine; shares compounds with D1 allo mod; HEK293 D1 CRE-luciferase, luminescence, no dopamine; hits give high values; luminescence at 10 µM; hit rate 0.8% among 1,900; in the data active = luminescence above about 3900
Isoprot counter – isoproterenol response counter-screen activity for D1 modulators | shares compounds with D1 allo mod | HEK293 D1 CRE-luciferase, isoproterenol EC30 counter-screen | calls only at 10 µM | hit rate 63% among 2,200 | AID 647;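 active = luminescence in either replicate above plate mean of wells with a partly effective reference agonist dose plus 3 SD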;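 also: isoproterenol raises cAMP through native beta-adrenoceptor Gs so signal bypasses D1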
* = called active by the depositor; i = inactive; ? = inconclusive; . = no result shown; + = active, no number.

SMILES	mHtt clearance	M1 ag	RORa activator	SF-1 act	M1 antag	D1 allo mod	M1 agonist conf	M4 agonist ctr	D1 PAM confirm	D1 ag no DA	Isoprot counter
O/N=C1\CCc2cc(Cl)ccc21	11.3	5.48*	-12.1	1.8	-0.154	.	4.87	-7.32	.	.	.
COC(=O)c1cc(OC)c(OC)cc1NC(=O)C1CCC(=O)N1S(=O)(=O)c1ccc(C)cc1 (stereo unspecified)	.	-2.01*	15.1	-10.6	-0.0421	9.15*	?	-25.9	16888*	.	+
COc1ccc(N/C(C)=C2/C(=O)C(=O)N(CCO)C2c2ccc(Br)cc2)cc1 (stereo unspecified)	-4.4	-0.913	9.0	4.0	-0.789	.	.	.	.	.	.
Cc1cc(-n2c(C)cc(C(=O)COc3ccc4ccc(=O)oc4c3)c2C)no1	.	6.22*	1.8	3.7	-0.253	-0.999	?	-39.9	.	.	.
COc1ccc(C2C(C#N)=C(/N=C/N3CCN(C)CC3)OC3=C2C(=O)CC(C)(C)C3)cc1OC (stereo unspecified)	.	-0.746	2.2	-13.0	0.0015	0.199	.	.	.	.	.
c1ccc(Cn2c(-c3ccco3)nc3nc4ccccc4nc32)cc1	47.3	3.69*	75.2*	81.8*	-0.533	3.54*	?	?	7452*	1544	+
CCOc1ccc(-c2nc(CSCC(=O)N3CCN(C(=O)c4ccco4)CC3)c(C)o2)cc1	.	-3.47*	17.0	6.7	-0.362	3.63*	?	-42.1	5924	1480	+
CCOC(=O)c1[nH]c2ccc(OCC)cc2c1NC(=O)CN1CCN(c2ccccc2)CC1	.	-0.221	23.8	26.7	1.26	-0.452	.	.	.	.	.
COCCCNC(=O)C1CCN(c2ncccn2)CC1	21.4	2.57*	-15.0	-0.4	-0.141	1.77*	-22.2	-50.6	5220	1492	i
CCOC(=O)C1=C(C)NC(=O)NC1c1cc(Br)c(O)c(OC)c1 (stereo unspecified)	.	-0.714	-9.9	-6.4	0.00719	0.126	.	.	.	.	.
CCOC(=O)c1ccc2nc(NC(NC(C)=O)(C(=O)OC)C(F)(F)F)sc2c1 (stereo unspecified)	.	-0.684	-12.9	10.6	0.24	-2.72	.	.	.	.	.
COC(=O)C1=C(C(=O)OC)C2(OC1c1ccccc1C)C(=O)c1ccccc1C2=O (stereo unspecified)	36.4	.	.	.	.	.	.	.	.	.	.
CC(=O)c1sc2nc(-c3cccs3)cc(C(F)(F)F)c2c1N	-7.3	97.7*	-24.1	-0.9	-1.37	5.88*	123*	39.8	12244*	1624	+
COCCCNC(=O)C1CCN(C(=O)Nc2ccc(Cl)cc2)CC1	-67.9	-1.18	-16.8	-16.6	-0.585	0.159	.	.	.	.	.
Cc1ccc(N(CC(=O)NC2CCCC2)C(=O)c2c(C)noc2C)cc1C	3.8	.	.	.	.	.	.	.	.	.	.
Clc1ccc(-n2nnnc2-c2ccccc2)cc1	.	3.31*	-1.3	-7.1	-0.453	3.54*	-25.7*	-49.3	8784*	1344	i
CCc1nc2ccccc2n(CC)c1=O	-1.7	12.7*	-8.1	18.5	0.00124	4.24*	-5.37	-48.3	10236*	2112	+
Cc1ccc(-c2csc(/C(C#N)=C(\O)CN3CCN(C(=O)c4ccco4)CC3)n2)cc1	.	0.707	14.3	0.5	1.25	.	.	.	.	.	.
O=C(NC1CCCCC1)N(Cc1cc2cc3c(cc2[nH]c1=O)OCCO3)CC1CCCO1 (stereo unspecified)	.	0.207	4.7	11.4	0.494	.	.	.	.	.	.
CC(=O)OC1=C(C#N)Cn2ccc3cccc1c32	-60.3	8.98*	4.0	3.0	0.579	-0.257	39.3	21.3	.	.	.
